Experimental findings from the EternaBench riboswitch data are described below.

Usually apparent Kd stands for the concentration giving half-maximal binding under the conditions of the assay.

For this data set, the system named is MS2 coat protein. Put plainly: apparent Kd, MS2 coat protein; higher = weaker binding; RNA-MaP array; FMN 200 µM where present. The method, boiled down: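 Two titrations, one without ligand and one with constant ligand, were run with SNAP-549-labelled MS2 coat protein from 0.7 or 1.5 nM, doubling to 3 µM. The targets were designs transcribed by stalled E. coli RNA polymerase on Illumina sequencing-chip clusters, in 100 mM Tris-HCl pH 7.5, 80 mM KCl, 4 mM MgCl2, BSA, DTT, yeast tRNA and Tween-20. The apparent Kd is the median of filtered per-cluster binding-curve fits, with green signal normalised to red-channel RNA signal and control-cluster median Fmax.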

Setting [1] is: designed as: OFF switch for flavin mononucleotide, no ligand.
Setting [2] is: ligand present: flavin mononucleotide, designed as: OFF switch for flavin mononucleotide.
Where [3] appears, read: designed as: ON switch for flavin mononucleotide, no ligand.
The mark [4] stands for this setting: ligand present: flavin mononucleotide, designed as: ON switch for flavin mononucleotide.

Take “CAUACACAUGAGGAUCACCCAUGUGAGGAUAUGCGUACGUAAUCCGUAGGAGACGUGCGCAGAAGGCGCGAGGU”: the “apparent Kd” value is, setting by setting: under setting [1], 56.6 nM; under setting [2], 44 nM.

On to “AAAAAACAAGGAUAUACGUAUGAGGAUUGUCUUAAUUUUUGACAUGAGGAUCACCCAUGUAGAAGGUGUUAAAA”, for which the “apparent Kd” value under setting [1] came out at 120 nM and the “apparent Kd” value under setting [2] is 126 nM.

Turning to “AACAGUAUAGGAUAUACAUGAGGAUCACCCAUGUGAGAAUUAAGUGGCGUACCACUAAGUAGAAGGAUACUGGA”, the “apparent Kd” value worked out at 50.8 nM under setting [1] and 222 nM under setting [2].

For the sequence “UUGGACGGCGUAGGAUAUGUAGGAUAUUCCUACAUGAGGAUCACCCAUGUUGACAUGGAAGAAGGACAGAAGGACGAUGUCCAU”, the “apparent Kd” value reads like this: under setting [3], 303 nM; under setting [4], 4.94 nM.

Turning to “AAAACACAUGAGGAUCACCCAUGUGAGGAUAUGCUAUGGAAAAUAAAAAUAAAACAUAGCAGAAGGCACAAAGG”, the “apparent Kd” value by setting is: under setting [1], 62.5 nM; under setting [2], 152 nM.

Take “ACACUGCGAGGAUAUACAUGAGGAUCACCCAUGUGUCGGCAGGUACGGUAGCACUAGUGUAGAAGGCGCAUUGG”: the “apparent Kd” value under setting [1] worked out at 24.6 nM and the “apparent Kd” value under setting [2] was found to be 42 nM.

As for “UGGCUACAUGAGGAUCACCCAUGUCAGGAUAUGCCGUUAAAUUAACAUCAACAUACGGGUAGAAGGGACUGCGU”, the “apparent Kd” value reads like this: under setting [1], 28.8 nM; under setting [2], 29.5 nM.

For “CAGCGAAAGUAGAAGGCAGUACUGAUACAGUACUGAGGAUAUACAUGAGGAUCACCCAUGUUCUUCAGCUGGAAAUAAAUAAAA”, the “apparent Kd” value is, setting by setting: under setting [1], 8.02 nM; under setting [2], 124 nM.

“CCACCCUGAGGAUAUCCACCCUCAUACAUGAGGAUCACCCAUGUUCAUCCCUGAGUUCCCGGAGAAGGCAGAUUCC”: the “apparent Kd” value by setting is: under setting [1], 55.3 nM; under setting [2], 47.5 nM.

Turning to “AAGUAGUGUGUGAGGAUAUUGGUGGAAUGACAUAUUAAGAAGGCACAUGAGGAUCACCCAUGUGGGAUGUCACG”, the “apparent Kd” value by setting is: under setting [1], 12.6 nM; under setting [2], 12.6 nM.

On to “GUGGCCCAGGCACAGGAUAUGUUUCUCGUAACAUGAGGAUCACCCAUGUGCCUAUGAGAUUGUUUGCAGAAGGGUGCACGCCACG”, for which the “apparent Kd” value reads like this: under setting [3], 449 nM; under setting [4], 24 nM.

As to “UGGUACUAGGGAGGAUAUGGGAAGAUACAUGAGGAUCACCCAUGUGUAAGAAUGCCGAGAGGCAACUAGAAGGCCCUAGUACCU”, the “apparent Kd” value is, setting by setting: under setting [3], 56 nM; under setting [4], 6.58 nM.

As to “UGUGUGUGGCAGGAUAUUCCGGUCGUUGGUCGGGAAGAAGGGUCUACAUGAGGAUCACCCAUGUGACCGGUUGG”, the “apparent Kd” value turned out to be 25.6 nM under setting [1] and 26.2 nM under setting [2].

Consider “CAGGUAGACUGAGGAUAUACAAAAGACCUAGUCUAUCUAGGUCACAUCACAUGAGGAUCACCCAUGUAGAAGGCAGUCUGCCUG”, for which the “apparent Kd” value came to 16.2 nM under setting [1] and 27.1 nM under setting [2].

For “GUAGAGUAGUGAGGAUAUACGAGAUCGAUAGAUCGGCGAUCCAUUUAUACAUGAGGAUCACCCAUGUAGAAGGCACUUCUCUAC”, the “apparent Kd” value by setting is: under setting [1], 6.26 nM; under setting [2], 62.8 nM.

On to “AAAAAAAGAGGAUAUACAUGAGAAAAAAAAAUGUAAAAAAAACAUGAGGAUCACCCAUGUAGAAGGCUUAAAAA”, for which the “apparent Kd” value by setting is: under setting [1], 34.6 nM; under setting [2], 45.4 nM.

In the case of “CGGUACACAGGAUAUAACGUCUGCAACAUGAGGAUCACCCAUGUUGUCCAAACGUUGCGGUUAGAAGGGUGGGCGC”, the “apparent Kd” value was 30.7 nM under setting [1] and 70.8 nM under setting [2].

Consider “UUGGACGUCGUAGGAUAUGUAGGAUAUUCCCACAUGAGGAUCACCCAUGUUGACAUGGAAGAAGGACAGAAGGACGAUGUCCAU”, for which the “apparent Kd” value turned out to be 4.05 nM under setting [3] and 3.47 nM under setting [4].

For “AUUUAUGGCCAGAAGGACAUGAGGAUCACCCAUGUAGGAUAUGGACGAUUUUGCUCGGCGGUUUGUUUAGGAAGCACCGGUGAU”, the “apparent Kd” value worked out at 21.5 nM under setting [3] and 7.6 nM under setting [4].

“CGGGAAGUCGUAGGAUAUGGUGAUGUACAUGAGGAUCACCCAUGUCCGUCUUCUCUCACAAGAUGCCAGAAGGGCGACUCCCGG”: the “apparent Kd” value runs as follows: under setting [3], 641 nM; under setting [4], 317 nM.

On to “AGCCCGGGAGGAUAUCCAAUAUAUGACAUGAGGAUCACCCAUGUUUCCACUCGUACCUCCGGAGAAGGCCCGGCGA”, for which the “apparent Kd” value turned out to be 19.7 nM under setting [1] and 19.4 nM under setting [2].

As for “ACUAGAUGAGGAUAUGCAUAUUUUCGUGUUCUUCUAGAUUAACAUGAGGAUCACCCAUGUAGAAGGCGUCUGGU”, the “apparent Kd” value by setting is: under setting [1], 30.7 nM; under setting [2], 62 nM.

In the case of “GCCAUCACAUGAGGAUAUGCUCCCGUUUCGGGAGCAGAAGGCGUGUCAUAAGACAUGAGGAUCACCCAUGUAGCUAAGAUGGCA”, the “apparent Kd” value reads like this: under setting [3], 321 nM; under setting [4], 12.6 nM.

Take “UCAUCGGCAGGAUAUACGAAAGGAGAACUUCUGCGCAAGAUACAUGAGGAUCACCCAUGUAGAAGGGUCGUAUG”: the “apparent Kd” value under setting [1] was determined as 27.8 nM and the “apparent Kd” value under setting [2] worked out at 88.7 nM.

Turning to “GGGCACAAAGGAUAUACAUGAGGAUCACCCAUGUUCACCACAACAUGUUACUGCCCAAGUAGAAGGUUGGCCCA”, the “apparent Kd” value under setting [1] was found to be 38.7 nM and the “apparent Kd” value under setting [2] was determined as 288 nM.

As for “CCUCCACAUGAGGAUCACCCAUGUCACACUCCGUCAGGAUAUAGCCUGCAUCCGCUGUGGCUAGAAGGGACUGCUG”, the “apparent Kd” value under setting [3] was determined as 332 nM and the “apparent Kd” value under setting [4] was 303 nM.

For “CUGCUGGAGCUUUGCUUUAGUCGUACAUGAGGAUCACCCAUGUAGGAUAUGGUAGGCUUCGCUUACUAGAAGGAUAGAGUGGUC”, the “apparent Kd” value by setting is: under setting [1], 33.6 nM; under setting [2], 22.8 nM.

For the sequence “UUUUUAUUUGCAGGAUAUUGUUUUUUAUUACUUCAAGAAGGGCAUUACAUGAGGAUCACCCAUGUCAUCCUAUGGUUUACUAGU”, the “apparent Kd” value reads like this: under setting [1], 10.6 nM; under setting [2], 10.4 nM.

In the case of “GACUGCUGAGGAUAUACAUGAGGAUCACCCAUGUGCUUCAGCUAGGAGACUAGCAUUGGUAGAAGGUAGUAGUC”, the “apparent Kd” value under setting [1] came out at 11.1 nM and the “apparent Kd” value under setting [2] was 16.1 nM.

With “ACGGAACAUGAGGAUCACCCAUGUAUCUGAGAUAAGGUCUCGCAGGAUAUUCAGAGAAGCCUAUCGGAGAAGGGUGACACCAAA”, the “apparent Kd” value under setting [3] is 38.4 nM and the “apparent Kd” value under setting [4] amounted to 15.5 nM.

“GCCAUUUAUGUAGGAUAUGCGAGGCGAGCCUGAGCAGAAGGACAUGAGGAUCACCCAUGUAUUGCGGUUUAUGUUCAGAUCGCU”: the “apparent Kd” value was found to be 16.1 nM under setting [1] and 18.3 nM under setting [2].

“CAUGUCCUCACAGGAUAUGCUGGACUUUGUCCAGCAGAAGGGUGAACAUGAGGAUCACCCAUGUUGUGGACAUGUAUAUUUAAG”: the “apparent Kd” value runs as follows: under setting [3], 228 nM; under setting [4], 575 nM.

In the case of “AGGAAGGGUGCUCCGGCGGGCCGAGCAGAAGGGUGAUUGGACAUGAGGAUCACCCAUGUAUAAACACAGGAUAUGCAAACGGGU”, the “apparent Kd” value was found to be 305 nM under setting [3] and 13.1 nM under setting [4].

As for “GGGCCCGGAGGAUAUACAUGAGGAUCACCCAUGUGCCGGGCCCAACGGGCCCGGCUGUGUAGAAGGCCGGGCCC”, the “apparent Kd” value is, setting by setting: under setting [1], 13.3 nM; under setting [2], 12.5 nM.

Turning to “CUGUAGUGAGGAUAUUAUUUGCAAGCCCUAGACGGCGCGAAUGAGAAGGUACAUGAGGAUCACCCAUGUGGUUG”, the “apparent Kd” value by setting is: under setting [1], 126 nM; under setting [2], 297 nM.

With “GCCAGUUAUGUAGGAUAUGCGAGGCGAGCCUGAGCAGAAGGACAUGAGGAUCACCCAUGUAUUGCGGUUUGAGUUCUGAUCGCU”, the “apparent Kd” value came to 23.4 nM under setting [1] and 58.6 nM under setting [2].

In the case of “CCGUUGAUAGGACAGGAUAUGACUGUCGUCACAUGAGGAUCACCCAUGUCCCGGCAAUGCCACCGUUAGAAGGGUCCCGUCUCGG”, the “apparent Kd” value is, setting by setting: under setting [3], 18.8 nM; under setting [4], 19.2 nM.
